The source of these data is ChEMBL document CHEMBL2169822, “Discovery and optimization of 1,3,4-trisubstituted-pyrazolone derivatives as novel, potent, and nonsteroidal farnesoid X receptor (FXR) selective antagonists” (J Med Chem, 2012).

One may read the IC50 as the concentration at which inhibition is half-maximal.

Assay [1] concerns the target T1, Glucocorticoid receptor (Homo sapiens) (UniProt P04150).
T1 sequence (whole entry): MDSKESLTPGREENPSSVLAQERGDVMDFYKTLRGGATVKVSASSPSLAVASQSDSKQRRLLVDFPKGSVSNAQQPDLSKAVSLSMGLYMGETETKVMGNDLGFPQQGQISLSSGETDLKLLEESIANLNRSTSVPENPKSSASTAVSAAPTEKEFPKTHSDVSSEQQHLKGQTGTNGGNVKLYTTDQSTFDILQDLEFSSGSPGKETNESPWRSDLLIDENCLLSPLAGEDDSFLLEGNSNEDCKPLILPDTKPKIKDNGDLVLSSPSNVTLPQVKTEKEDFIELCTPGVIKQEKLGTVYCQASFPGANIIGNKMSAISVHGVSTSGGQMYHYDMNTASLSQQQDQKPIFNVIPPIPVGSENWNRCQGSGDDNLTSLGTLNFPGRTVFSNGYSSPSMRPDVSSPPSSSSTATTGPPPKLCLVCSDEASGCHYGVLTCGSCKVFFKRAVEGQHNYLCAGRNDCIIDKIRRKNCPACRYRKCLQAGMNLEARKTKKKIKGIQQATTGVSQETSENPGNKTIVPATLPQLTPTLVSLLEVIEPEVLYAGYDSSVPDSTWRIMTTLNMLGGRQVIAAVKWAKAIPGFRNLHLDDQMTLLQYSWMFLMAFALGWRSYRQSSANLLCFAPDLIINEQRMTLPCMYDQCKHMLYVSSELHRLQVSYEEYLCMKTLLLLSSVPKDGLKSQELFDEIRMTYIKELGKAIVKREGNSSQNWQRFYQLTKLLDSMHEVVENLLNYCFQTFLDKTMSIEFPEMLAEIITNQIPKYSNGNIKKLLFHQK
Description: Antagonist activity at recombinant GR LBD expressed in HEK293T cells co-expressing GAL4 DBD assessed as inhibition of dexamethasone-induced transactivation at 20 uM by luciferase reporter gene assay. The assay is classed as functional, cell-based. The conditions noted are these: HEK-293T. The method in brief:
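One-hybrid assay in HEK293T cells cotransfected with a Gal4 DBD–NR-LBD fusion (RXRα, LXRα, GR, PR, PPARδ or PPARγ) plus UAS-TK-Luc reporter. Compound was 20 μM, given alone or with agonist: 9cRA 0.1 μM (RXRα), TO901317 0.5 μM (LXRα), dexamethasone 50 nM (GR), progesterone 100 nM (PR), GW1516 10 μM (PPARδ), rosiglitazone 10 μM (PPARγ). Luciferase read-out; three independent experiments.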

A short description of assay [2]: (§1) Antagonist activity at FXRalpha/RXRalpha expressed in HEK293T cells co-expressing GAL4 DBD assessed as inhibition of CDCA-induced transactivation after 18 hrs by luciferase reporter gene assay. The assay is classed as functional, cell-based. The conditions noted are these: Homo sapiens, HEK-293T. The method in brief:
(§2)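 FXR transactivation in HEK293T cells transiently transfected with pcDNA3.1-FXRα, pcDNA3.1-RXRα, pGL3-FXRE-Luc and pRL-SV40 Renilla vector. Medium was replaced 6 h after transfection with medium holding compound at varied concentrations, with or without 20 μM CDCA, for 18 h. Read-out was dual-luciferase. Three independent experiments.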
In general terms: In a reporter assay the amount or activity of a reporter protein is the signal.

A further assay concerns HEK-293T. Described as §1. The assay is classed as functional, cell-based. The conditions noted are these: Homo sapiens. The method in brief: as §2
The nature of assay [3]: (§3) Antagonist activity at GST-tagged human recombinant FXRalphaLBD expressed in Escherichia coli BL21 cells assessed as inhibition of CDCA-induced SRC-1 co-activator association by HTRF assay. The assay is classed as functional. The method in brief: (§4)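 HTRF coactivator recruitment: 10 nM GST-human FXRαLBD (residues 238–473, E. coli BL21(DE3)), 0.83 nM anti-GST-Eu cryptate, 100 nM biotin-SRC1 peptide, 41.75 nM SA/XL665. Buffer was 50 mM Hepes pH 7.0, 125 mM KF, 0.125% CHAPS, 0.05% dry milk. Compound alone or with CDCA, 30 min at room temperature. Signal was 1000×(668/620 nm). Primary screen at 40 μM; IC50 as mean ± SE, three experiments.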
(In general: In TR-FRET formats the signal depends on donor and acceptor labels being close together.)

The test system of a further assay is BL21. Described as §3. The assay is classed as functional. The method in brief:
as §4

The test system of assay [4] is Mus musculus. The assay can be described thus: Reduction of hepatic triglyceride level in cholesterol-fed C57BL/6 mouse at 50 mg/kg, po after 10 days. The assay is classed as functional. Also on record: scale not given: the % may be the effect or the level left. Summed up:
(§5)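 Male C57BL/6 mice, 8–12 weeks old, were randomized into five groups of nine. Control mice had ground chow; the other groups had chow with 2% cholesterol. Compound (50 or 100 mg/kg) or reference (100 mg/kg) was suspended in 0.5% CMC-Na and given by oral gavage; control and vehicle mice got 0.5% CMC-Na. Serum and hepatic triglyceride and total cholesterol were measured.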

For assay [5], the system named is Mus musculus. The assay can be described thus: Reduction of total serum cholesterol level in cholesterol-fed C57BL/6 mouse at 50 to 100 mg/kg, po after 10 days. The assay is classed as functional. Also on record: scale not given: the % may be the effect or the level left. The conditions noted are these: dose mg/kg 50-100. The method in brief:
as §5

Assay [6] deals with Mus musculus. The assay can be described thus: Reduction of serum triglyceride level in cholesterol-fed C57BL/6 mouse at 50 mg/kg, po after 10 days. The assay is classed as functional. Also on record: scale not given: the % may be the effect or the level left. The method in brief: as §5
In assay [7] the target is T2, Bile acid receptor (Homo sapiens) (UniProt Q96RI1).
T2 sequence (whole entry): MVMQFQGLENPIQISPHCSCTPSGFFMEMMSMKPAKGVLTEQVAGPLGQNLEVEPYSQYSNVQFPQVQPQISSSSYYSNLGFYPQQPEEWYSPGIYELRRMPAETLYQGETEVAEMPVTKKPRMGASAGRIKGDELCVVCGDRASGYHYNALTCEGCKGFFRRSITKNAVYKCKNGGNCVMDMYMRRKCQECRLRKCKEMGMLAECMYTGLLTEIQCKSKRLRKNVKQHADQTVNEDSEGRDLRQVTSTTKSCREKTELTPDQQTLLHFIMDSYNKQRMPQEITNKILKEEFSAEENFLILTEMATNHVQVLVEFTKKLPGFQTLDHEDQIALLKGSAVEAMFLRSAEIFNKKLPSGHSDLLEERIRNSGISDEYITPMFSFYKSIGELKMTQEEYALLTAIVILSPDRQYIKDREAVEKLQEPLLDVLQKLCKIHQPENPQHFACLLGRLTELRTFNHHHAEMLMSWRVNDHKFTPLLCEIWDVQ
Description: Antagonist activity at human FXR in human HepG2 cells assessed as reduction in cholesterol level after 24 hrs. The assay is classed as functional, cell-based. Summed up:
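HepG2 cells were serum-starved overnight in FBS-free DMEM, then given DMSO or compound for 24 h in serum-free DMEM. Cells were lysed in RIPA buffer, sonicated on ice and centrifuged at 12000 rpm, 4 °C. Triglyceride and total cholesterol in the cleared lysate were measured by kits, with total protein by BCA. At least three experiments.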

In assay [8] the target is T2, Bile acid receptor (Homo sapiens). The assay can be described thus: Antagonist activity at human FXR in human HepG2 cells assessed as inhibition of CDCA induced SREBP1c gene expression at 5 to 40 uM after 24 hrs by RT-PCR analysis. The assay is classed as functional, cell-based. Summed up:
(§6)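 HepG2 cells in 6-well plates were treated with varied concentrations of compound, with or without 100 μM CDCA, for 24 h. Total RNA was taken with TRIzol and cDNA made by reverse transcription. Cyp7A1, SHP, BSEP and SREBP1c mRNA were measured by quantitative RT-PCR and normalized to β-actin. Three independent experiments.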

Assay [9] has the same target. Description: Antagonist activity at human FXR in human HepG2 cells assessed as inhibition of CDCA induced BSEP gene expression at 5 to 40 uM after 24 hrs by RT-PCR analysis. The assay is classed as functional, cell-based. Summed up:
as §6

Calls of active or inactive are those of the source. The calls are words filed in the database; no cut-off is given here.

Turning to `COc1cc(/C=C2\C(=O)N(c3cccc([N+](=O)[O-])c3)N=C2c2ccccc2)ccc1O`, the inhibition entry in [1] was “inactive”. Also, the IC50 came to 25.6 µM in assay [2] and 8.96 µM in [3]. Moreover, the inhibition result (in the assay with HEK-293T; in the assay with BL21; in assay [7]) was “Dose-dependent effect” each time. For the same compound, the Activity in the assay on Mus musculus [4] is 43.5%; in the assay with Mus musculus [5] it was 17.2%; with Mus musculus [6] it was 48.4%. Besides, the inhibition result in assay [8] and in assay [9] was “Active” in each case.
